Assay results reported in article PMC5114172 (Journal of applied toxicology : JAT, 2016).

Experiments:
PBMCs plus Granulocytes = assay: IL-1β secretion assay; assay type: cell-based, human; details: for Interleukin 1 beta secreted: PBMCs plus Granulocytes
In short: (§1)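 NK cells, MD-PBMCs, PBMCs or granulocytes (1.5 million/mL) or PBMC+granulocytes (0.75 million/mL each), per donor, exposed 24 h, 48 h or 6 days to 0.05–5 μM test compound diluted from DMSO stock, with DMSO controls. Supernatants kept at −70 °C. IL-1β by sandwich ELISA: HRP detection antibody, acid-stopped substrate, A450 against standards. Detection limit 3 pg/mL; triplicates; ANOVA then t test versus control, p<0.05.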

PBMCs = assay: IL-1β secretion assay; assay type: cell-based, human; details: for Interleukin 1 beta secreted: donor F148, 24 h
In short: as §1

CCC[CH2][Sn][CH2]CCC [DBT, Dibutyltin]
Interleukin 1 beta secreted (PBMCs plus Granulocytes; donor F148, 24 h, 0.05 μM DBT): 4217 ± 397 pg/mL
Interleukin 1 beta secreted (PBMCs plus Granulocytes; donor F148, 24 h, 0.1 μM DBT): 3060 ± 191 pg/mL
Interleukin 1 beta secreted (PBMCs plus Granulocytes; donor F148, 24 h, 0.25 μM DBT): 3344 ± 212 pg/mL
Interleukin 1 beta secreted (PBMCs plus Granulocytes; donor F148, 24 h, 0.5 μM DBT): 7275 ± 2061 pg/mL
Interleukin 1 beta secreted (PBMCs plus Granulocytes; donor F148, 24 h, 1 μM DBT): 2011 ± 148 pg/mL
Interleukin 1 beta secreted (PBMCs plus Granulocytes; donor F148, 24 h, 2.5 μM DBT): 736 ± 552 pg/mL
Interleukin 1 beta secreted (PBMCs plus Granulocytes; donor F148, 24 h, 5 μM DBT): 197 ± 78 pg/mL
Interleukin 1 beta secreted (PBMCs plus Granulocytes; donor F148, 48 h, 0.05 μM DBT): 646 ± 25 pg/mL
Interleukin 1 beta secreted (PBMCs plus Granulocytes; donor F148, 48 h, 0.1 μM DBT): 864 ± 11 pg/mL
Interleukin 1 beta secreted (PBMCs plus Granulocytes; donor F148, 48 h, 0.25 μM DBT): 1017 ± 76 pg/mL
Interleukin 1 beta secreted (PBMCs plus Granulocytes; donor F148, 48 h, 0.5 μM DBT): 1191 ± 200 pg/mL
Interleukin 1 beta secreted (PBMCs plus Granulocytes; donor F148, 48 h, 1 μM DBT): 491 ± 26 pg/mL
Interleukin 1 beta secreted (PBMCs plus Granulocytes; donor F148, 6 day, 0.5 μM DBT): 3 ± 1 pg/mL
Interleukin 1 beta secreted (PBMCs plus Granulocytes; donor F154, 24 h, 0.05 μM DBT): 1364 ± 181 pg/mL
Interleukin 1 beta secreted (PBMCs plus Granulocytes; donor F154, 24 h, 0.1 μM DBT): 1059 ± 141 pg/mL
Interleukin 1 beta secreted (PBMCs plus Granulocytes; donor F154, 24 h, 0.25 μM DBT): 835 ± 38 pg/mL
Interleukin 1 beta secreted (PBMCs plus Granulocytes; donor F154, 24 h, 0.5 μM DBT): 538 ± 33 pg/mL
Interleukin 1 beta secreted (PBMCs plus Granulocytes; donor F154, 24 h, 1 μM DBT): 386 ± 157 pg/mL
Interleukin 1 beta secreted (PBMCs plus Granulocytes; donor F154, 48 h, 0.05 μM DBT): 358 ± 88 pg/mL
Interleukin 1 beta secreted (PBMCs plus Granulocytes; donor F154, 48 h, 0.1 μM DBT): 346 ± 40 pg/mL
Interleukin 1 beta secreted (PBMCs plus Granulocytes; donor F154, 48 h, 0.25 μM DBT): 372 ± 47 pg/mL
Interleukin 1 beta secreted (PBMCs plus Granulocytes; donor F154, 48 h, 0.5 μM DBT): 372 ± 24 pg/mL
Interleukin 1 beta secreted (PBMCs plus Granulocytes; donor F154, 48 h, 1 μM DBT): 322 ± 11 pg/mL
Interleukin 1 beta secreted (PBMCs plus Granulocytes; donor F154, 48 h, 2.5 μM DBT): 321 ± 35 pg/mL
Interleukin 1 beta secreted (PBMCs plus Granulocytes; donor F154, 48 h, 5 μM DBT): 321 ± 20 pg/mL
Interleukin 1 beta secreted (PBMCs plus Granulocytes; donor F154, 6 day, 0.05 μM DBT): 65 ± 34 pg/mL
Interleukin 1 beta secreted (PBMCs plus Granulocytes; donor F154, 6 day, 0.1 μM DBT): 31 ± 16 pg/mL
Interleukin 1 beta secreted (PBMCs plus Granulocytes; donor F154, 6 day, 0.25 μM DBT): 8 ± 1 pg/mL
Interleukin 1 beta secreted (PBMCs plus Granulocytes; donor F154, 6 day, 0.5 μM DBT): 11 ± 0 pg/mL
Interleukin 1 beta secreted (PBMCs plus Granulocytes; donor F154, 6 day, 1 μM DBT): 10 ± 0 pg/mL
Interleukin 1 beta secreted (PBMCs plus Granulocytes; donor F154, 6 day, 2.5 μM DBT): 3 ± 0 pg/mL
Interleukin 1 beta secreted (PBMCs plus Granulocytes; donor F159, 24 h, 0.05 μM DBT): 438 ± 18 pg/mL
Interleukin 1 beta secreted (PBMCs plus Granulocytes; donor F159, 24 h, 0.1 μM DBT): 375 ± 28 pg/mL
Interleukin 1 beta secreted (PBMCs plus Granulocytes; donor F159, 24 h, 0.25 μM DBT): 648 ± 18 pg/mL
Interleukin 1 beta secreted (PBMCs plus Granulocytes; donor F159, 24 h, 0.5 μM DBT): 620 ± 40 pg/mL
Interleukin 1 beta secreted (PBMCs plus Granulocytes; donor F159, 24 h, 1 μM DBT): 617 ± 74 pg/mL
Interleukin 1 beta secreted (PBMCs plus Granulocytes; donor F159, 24 h, 2.5 μM DBT): 87 ± 12 pg/mL
Interleukin 1 beta secreted (PBMCs plus Granulocytes; donor F159, 48 h, 0.05 μM DBT): 109 ± 93 pg/mL
Interleukin 1 beta secreted (PBMCs plus Granulocytes; donor F159, 48 h, 0.1 μM DBT): 48 ± 8 pg/mL
Interleukin 1 beta secreted (PBMCs plus Granulocytes; donor F159, 48 h, 0.25 μM DBT): 141 ± 16 pg/mL
Interleukin 1 beta secreted (PBMCs plus Granulocytes; donor F159, 48 h, 0.5 μM DBT): 226 ± 16 pg/mL
Interleukin 1 beta secreted (PBMCs plus Granulocytes; donor F159, 48 h, 1 μM DBT): 311 ± 39 pg/mL
Interleukin 1 beta secreted (PBMCs plus Granulocytes; donor F159, 48 h, 2.5 μM DBT): 505 ± 54 pg/mL
Interleukin 1 beta secreted (PBMCs plus Granulocytes; donor F159, 48 h, 5 μM DBT): 192 ± 15 pg/mL
Interleukin 1 beta secreted (PBMCs plus Granulocytes; donor F159, 6 day, 0.05 μM DBT): 3 ± 2 pg/mL
Interleukin 1 beta secreted (PBMCs plus Granulocytes; donor F159, 6 day, 0.1 μM DBT): 3 ± 2 pg/mL
Interleukin 1 beta secreted (PBMCs plus Granulocytes; donor F159, 6 day, 0.5 μM DBT): 5 ± 1 pg/mL
Interleukin 1 beta secreted (PBMCs plus Granulocytes; donor F159, 6 day, 1 μM DBT): 5 ± 1 pg/mL
Interleukin 1 beta secreted (PBMCs plus Granulocytes; donor F159, 6 day, 2.5 μM DBT): 7 ± 1 pg/mL
Interleukin 1 beta secreted (PBMCs plus Granulocytes; donor F173, 24 h, 0.05 μM DBT): 150 ± 26 pg/mL
Interleukin 1 beta secreted (PBMCs plus Granulocytes; donor F173, 24 h, 0.1 μM DBT): 168 ± 34 pg/mL
Interleukin 1 beta secreted (PBMCs plus Granulocytes; donor F173, 24 h, 0.25 μM DBT): 146 ± 12 pg/mL
Interleukin 1 beta secreted (PBMCs plus Granulocytes; donor F173, 24 h, 0.5 μM DBT): 165 ± 13 pg/mL
Interleukin 1 beta secreted (PBMCs plus Granulocytes; donor F173, 24 h, 1 μM DBT): 632 ± 19 pg/mL
Interleukin 1 beta secreted (PBMCs plus Granulocytes; donor F173, 24 h, 2.5 μM DBT): 287 ± 22 pg/mL
Interleukin 1 beta secreted (PBMCs plus Granulocytes; donor F173, 24 h, 5 μM DBT): 140 ± 10 pg/mL
Interleukin 1 beta secreted (PBMCs plus Granulocytes; donor F173, 48 h, 0.05 μM DBT): 57 ± 35 pg/mL
Interleukin 1 beta secreted (PBMCs plus Granulocytes; donor F173, 48 h, 0.1 μM DBT): 17 ± 2 pg/mL
Interleukin 1 beta secreted (PBMCs plus Granulocytes; donor F173, 48 h, 0.25 μM DBT): 42 ± 6 pg/mL
Interleukin 1 beta secreted (PBMCs plus Granulocytes; donor F173, 48 h, 0.5 μM DBT): 32 ± 1 pg/mL
Interleukin 1 beta secreted (PBMCs plus Granulocytes; donor F173, 48 h, 1 μM DBT): 160 ± 2 pg/mL
Interleukin 1 beta secreted (PBMCs plus Granulocytes; donor F173, 48 h, 2.5 μM DBT): 124 ± 3 pg/mL
Interleukin 1 beta secreted (PBMCs plus Granulocytes; donor F173, 48 h, 5 μM DBT): 63 ± 1 pg/mL
average of the maximum fold increase in IL-β secretion (PBMCs plus Granulocytes; PBMCs+granulocytes, 24 h, across donors): 3.8 fold
fold increase in IL-1β secretion (PBMCs plus Granulocytes; PBMCs+granulocytes, donor F159, 24 h, 0.25 μM DBT): 1.9 fold
fold increase in IL-1β secretion (PBMCs plus Granulocytes; PBMCs+granulocytes, donor F159, 24 h, 0.5 μM DBT): 1.8 fold
fold increase in IL-1β secretion (PBMCs plus Granulocytes; PBMCs+granulocytes, donor F159, 24 h, 1 μM DBT): 1.8 fold
fold increase in IL-1β secretion (PBMCs plus Granulocytes; PBMCs+granulocytes, donor F159, 48 h, 0.25 μM DBT): 35 fold
fold increase in IL-1β secretion (PBMCs plus Granulocytes; PBMCs+granulocytes, donor F159, 48 h, 0.5 μM DBT): 56 fold
fold increase in IL-1β secretion (PBMCs plus Granulocytes; PBMCs+granulocytes, donor F159, 48 h, 1 μM DBT): 77 fold
average of the maximum fold increase in IL-β secretion (PBMCs; 24 h, across donors): 3.2 fold
Interleukin 1 beta secreted (PBMCs; 0.05 μM DBT): 120533 ± 8211 pg/mL
Interleukin 1 beta secreted (PBMCs; 0.1 μM DBT): 107467 ± 4636 pg/mL
Interleukin 1 beta secreted (PBMCs; 0.25 μM DBT): 137333 ± 3926 pg/mL
Interleukin 1 beta secreted (PBMCs; 0.5 μM DBT): 32400 ± 1833 pg/mL
